# Source: PubChem BioAssay
# Shown are actives, neighbours in structure and some others; about 1.9% of the full set was active somewhere.
# NR1D1 modulator: modulators of Rev-erb alpha DNA binding, primary screen, biochemical, FITC-DNA, fluorescence polarization, uHTS; Nuclear receptor subfamily 1 group D member 1 (Homo sapiens), P20393; Rev-erbα–FITC-DNA binding, 90 min; activity, % at 10 µM; actives 0.79% (n = 370,000);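 active means activity above about 14%, limit read from the data; passing the limit was not always enough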;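 further: 0% = DMSO wells with 35 nM protein and 100% = DMSO wells with 750 nM protein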
# Target sequence (P20393 whole entry, looked up): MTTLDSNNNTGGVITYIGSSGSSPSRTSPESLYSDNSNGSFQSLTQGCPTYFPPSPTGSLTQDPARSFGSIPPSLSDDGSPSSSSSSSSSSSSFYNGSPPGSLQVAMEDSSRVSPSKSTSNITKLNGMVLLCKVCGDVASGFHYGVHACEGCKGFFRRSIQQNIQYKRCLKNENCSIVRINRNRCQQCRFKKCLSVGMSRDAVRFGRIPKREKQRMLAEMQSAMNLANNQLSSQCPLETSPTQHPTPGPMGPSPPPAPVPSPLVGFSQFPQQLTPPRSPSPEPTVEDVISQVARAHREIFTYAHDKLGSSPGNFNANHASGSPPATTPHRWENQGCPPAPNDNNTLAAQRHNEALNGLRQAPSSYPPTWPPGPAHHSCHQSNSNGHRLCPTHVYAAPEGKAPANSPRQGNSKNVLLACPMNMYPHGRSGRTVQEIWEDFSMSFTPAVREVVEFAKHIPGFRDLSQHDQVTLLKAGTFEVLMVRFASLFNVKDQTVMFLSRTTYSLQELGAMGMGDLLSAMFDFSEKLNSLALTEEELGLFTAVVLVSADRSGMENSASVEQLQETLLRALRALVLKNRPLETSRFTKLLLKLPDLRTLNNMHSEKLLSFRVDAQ
# Yeast superoxide: reduction of superoxide in aged yeast, primary screen, HTS. superoxide response (% of plate mean), % at 10 µM. actives 0.18% (n = 330,000). S. cerevisiae aged cells, superoxide DHE fluorescence; stronger effect = lower value;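 active means superoxide response under a set limit, about three screen SD below normal, cut at about 65% in these data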;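 further: yeast aged for seven days with compound at 30 °C before DHE staining; 100% = average MFI of all compound-treated wells on the plate with controls excluded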
# PG9 Ab binder: binders of HIV-1 gp120 antibody PG9, primary screen, biochemical, TR-FRET. HIV-1 gp120 / PG9 antibody interaction. TR-FRET gp120-PG9 antibody binding. inhibition, % at 6.7 µM. actives 0.43% (n = 360,000). AID 624416, 2012; in the data active means inhibition above about 8.5%
# Rce1 inhib: yeast Rce1p protease inhibitors, primary screen, biochemical, fluorescence, cell-free homogeneous; CAAX prenyl protease 2 (Saccharomyces cerevisiae (strain ATCC 204508 / S288c)), Q03530; yeast membranes, quenched prenylated peptide cleavage fluorescence; calls only; actives 0.27% (n = 290,000); AID 2563, 2010;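 active means fall in fluorescence gain of 50% or more versus controls, with final raw signal at or below 3038400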;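 further: plate controls were neutral control wells for no effect and wells lacking membranes for full effect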
# beta cell repl: inducers of MIN6 beta-cell proliferation, primary screen, ATP luminescence, uHTS; proliferation, % at 10 µM; MIN6 cells proliferation, ATPlite luminescence, 48 h; cells starved in 0.2% serum; 100% = growth in 10% serum; AID 2380, 2010; actives 0.29% (n = 330,000);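 active means compounds whose signal lies at least 3.5 SD above the mean of all wells on their plate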;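 further: 0% = DMSO-treated cells in low-serum medium and 100% = 10% serum control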
# UCH37 DUB inh: inhibitors of human UCH37 deubiquitinase, primary screen, biochemical, Ub-AMC cleavage, fluorescence. inhibition, % (no concentration beside the values). Ubiquitin carboxyl-terminal hydrolase isozyme L5 (Homo sapiens), Q9Y5K5. actives 0.33% (n = 330,000). purified proteasome/UCH37;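 active means mean inhibition over replicate wells above about 20%, limit read from the data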;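 further: 0% = compound-free wells with enzyme and 100% = wells lacking proteasome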
#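 Signal – fluorescence, ex 355 nm, em 460 nm · System – Proteasome-bound UCH37 · Input – 0.15 nM proteasome as dispensed · Timing – 30 min preincubation with enzyme, 25 min cleavage at room temperature · Read-out basis – percent inhibition of cleavage signal versus uninhibited and no-proteasome wells · Medium – Tris-HCl pH 7.4 with ATP-MgCl2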
# Superoxide pick: superoxide lowering in aged yeast cells, confirmation, cherry picked compounds | shares compounds with Yeast superoxide | S. cerevisiae aging, superoxide DHE fluorescence; stronger effect = lower value | superoxide response (% of plate), % at 10 µM | actives 1% (n = 850) | AID 434994, 2010;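 active means superoxide signal below 65% of the plate average of sample wells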;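 further: cells aged with compound for 7 days at 30 degrees C before staining; 100% equals mean DHE fluorescence of all compound wells on the plate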
# DHE fluor count: DHE quenching or ROS scavenging interference in aged yeast, artefact control for yeast caloric restriction mimetic project, S. cerevisiae BY4741, flow cytometry. DHE fluorescence; stronger effect = lower value. 850 tested, under 10 active. fluorescence response, % at 10 µM. shares compounds with Yeast superoxide;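 active means fluorescence response below 15%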;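 further: percent of the mean fluorescence averaged over all compound wells on the plate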
# * marks the source's active call; other numbers are inactive results; i = inactive; nt = no result shown.
SMILES,NR1D1 modulator,Yeast superoxide,PG9 Ab binder,Rce1 inhib,beta cell repl,UCH37 DUB inh,Superoxide pick,DHE fluor count
CCOC(=O)C1=C(C)NC(=O)NC1c1ccc2c(c1)OCO2 (centres undefined),-2,89,1,i,2,3,nt,nt
COc1ccc(N2CCN(C(=O)c3ccc(C)c(Cl)c3)CC2)cc1,0,83,0,i,-1,2,94,99
COC(=O)c1ccc(NC(=O)CN2CCN(c3ccccn3)CC2)cc1,4,94,-3,i,-3,3,123,110
O=C(CSc1ccc2nnc(-c3ccc(F)cc3)n2n1)N1CCCc2ccccc21,2,102,0,i,-1,-4,nt,nt
Cc1ccc(-c2nn(-c3ccccc3)cc2C=NNC(=O)c2ccc(Br)o2)cc1,nt,nt,nt,nt,nt,-6,nt,nt
N#C/C(=C\c1ccc(O)c([N+](=O)[O-])c1)c1nc2ccccc2s1,18,nt,0,i,nt,5,nt,nt
Fc1ccccc1COc1ccc(C(=S)N2CCCC2)cc1,-1,65*,-2,i,-4,-1,107,93
COc1cc(Nc2ncnc(N)n2)cc(OC)c1,-4,59*,1,i,-3,3,105,110
COC(=O)c1c(NC(=O)c2ccccc2)sc(C(N)=O)c1C,17,100,1,i,-2,-94,nt,nt
Cc1csc2c(=O)sc(NC(=O)c3ccc(F)cc3)nc12,3,70,-3,i,0,-26,nt,nt
CCOc1ccc(C=NNC(=O)COc2ccccc2-c2ccccc2)cc1,nt,nt,nt,nt,nt,2,nt,nt
COc1cc(C)c(/C=C(\C#N)C(=O)Nc2cccc(C)c2)cc1C(C)C,1,50*,-1,i,-3,-1,102,95
O=C(c1cccnc1)N1CCN(c2ccc(Cl)cc2)CC1,-4,44*,2,i,-2,3,111,89
C(=NNc1nc(N2CCOCC2)nc(N2CCOCC2)n1)c1ccncc1,nt,nt,nt,nt,nt,3,nt,nt
CCCN1C(=O)/C(=C/c2c(NCCCOCC)nc3c(C)cccn3c2=O)SC1=S,-3,nt,0,nt,nt,7,nt,nt
O=C(NN=Cc1ccc(OC(=O)c2cccs2)cc1)c1ccc(F)cc1,nt,nt,nt,nt,nt,6,nt,nt
CC1CCCC(NC(=O)COC(=O)c2ccccc2[N+](=O)[O-])C1C (centres undefined),-2,90,-1,i,-1,2,nt,nt
CCOc1ncccc1C(=O)N1CCN(c2cccc(C)c2C)CC1,2,nt,-3,i,nt,-3,114,107
O=C(NNC(=O)c1ccc(Cl)cc1Cl)Nc1ccccc1,-8,63*,-2,i,0,1,99,89
COc1cc(NC(=O)c2nccnc2N)cc(C(=O)Nc2cccc(C(F)(F)F)c2)c1,3,89,-2,i,-2,-1,nt,nt
CC(=O)Nc1ccc(Nc2nnc(-c3ccc(C)c(S(=O)(=O)NCC4CCCO4)c3)c3ccccc23)cc1 (centres undefined),-3,86,1,i,0,1,107,104
C=C(C)C1CC=C(C)C(=NNC(=O)c2cccc([N+](=O)[O-])c2)C1 (centres undefined),nt,nt,nt,nt,nt,5,nt,nt
O=C(CN1CCN(c2ccccn2)CC1)Nc1ccccc1,-6,109,-3,i,-1,-2,121,106
COc1ccc(CC(=O)NN=C(C)c2ccc(Br)s2)cc1,nt,nt,nt,nt,nt,3,nt,nt
CCc1cccc(C)c1NC(=O)c1ccoc1C,-2,64*,-2,i,-3,-1,108,104
SMILES,NR1D1 modulator,Yeast superoxide,PG9 Ab binder,Rce1 inhib,beta cell repl,UCH37 DUB inh,Superoxide pick,DHE fluor count
CCCCNC(=O)CNC(=O)c1nn(-c2ccc(OC)cc2)c(=O)c2ccccc12,4,98,-1,i,-2,1,nt,nt
OCCOCCOCCn1c2ccccc2c2ccccc21,3,113,0,i,-3,-1,105,105
CCOc1ncccc1C(=O)N1CCN(c2cc(Cl)ccc2C)CC1,4,106,-1,i,0,1,90,112
COc1cccc(Cn2nnc(C(=O)NCc3ccc4c(c3)OCO4)c2N)c1,4,64*,-4,i,2,1,102,96
Cc1c(C(=O)O)oc2ccc(S(=O)(=O)NC3CCCCCCC3)cc12,-6,63*,-1,i,-1,2,110,131
CCCCNC(=S)Nc1ccc(-c2nc3ccc(C)cc3s2)cc1,4,99,-1,i,0,-94,nt,nt
Nc1ccc(S(=O)(=O)Nc2ccc(S(N)(=O)=O)cc2)cc1,-4,97,0,i,-1,-1,118,105
COc1ccccc1-c1nnc(NC(=O)c2ccc(S(=O)(=O)N(C)CC3CCCO3)cc2)o1 (centres undefined),-8,94,-1,i,0,7,94,96
COc1cc(C=N/N=C2/NC(=O)C(c3ccccc3)S2)ccc1O (centres undefined),nt,nt,nt,nt,nt,8,nt,nt
Cc1ccc(-c2nnc(Nc3ccc4c(c3)OCO4)c3ccccc23)cc1S(=O)(=O)NCCO,-7,103,-1,i,-1,5,103,94
Cc1cc(NC(=O)CN2CCN(c3ccccn3)CC2)ccc1Br,8,106,0,i,0,2,106,103
COc1ccccc1OCCNC(=O)c1ccc(Br)cc1,2,58*,0,i,0,2,81,100
CNS(=O)(=O)c1cc(-c2nnc(Nc3ccc(NC(C)=O)cc3)c3ccccc23)ccc1C,2,51*,-2,i,2,-8,104,96
COc1cc(NC(=O)c2cc3ccccc3o2)c(OC)cc1Br,20,96,1,i,3,-6,nt,nt
CC(=NNC(=O)c1cc(C2CC2)[nH]n1)c1cccs1,nt,nt,nt,nt,nt,9,nt,nt
COC(=O)c1cc(Br)ccc1-c1ccc(C=Nn2nnnc2N)o1,nt,nt,nt,nt,nt,-107,nt,nt
Cc1ccc(NC(=O)c2sc3ccccc3c2Cl)nc1,5,115,3,nt,-4,-18,nt,nt
Cc1nc2ccccn2c1C(=O)NNC(=O)Nc1cccc(C(F)(F)F)c1,2,64*,-2,i,-3,1,105,89
COc1ccc(N2CCN(C(=O)c3ccc(C)cc3Cl)CC2)cc1,2,95,0,i,-1,2,97,91
